Assay results as given in ChEMBL document CHEMBL1149097, “Orally active antimalarials: hydrolytically stable derivatives of 10-trifluoromethyl anhydrodihydroartemisinin” (J Med Chem, 2004).
Values after ≈ are worked out from the molar mass of the structure shown.

Experiments:
Mus musculus [1] = assay: Percentage reduction of parasitaemia at day 4 at a concentration of 10 mg/kg by subcutaneous administration; format: functional
Outline: (§1)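 P. berghei N infection in mice, with drug given subcutaneously or orally, per the Peters protocol. Parasitemia was read on day 4 and expressed as percent reduction at 10 mg/kg. ED50 and ED90 in mg/kg were derived from the same test.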

Mus musculus [2] = assay: In vivo effective dose evaluated against Plasmodium berghei N by subcutaneous administration in mice (Mus musculus); format: functional; conditions: sc; outline: as §1
Mus musculus [3] = assay: In vivo antimalarial activity against Plasmodium berghei NK173 in mice (Mus musculus) by intraperitoneal route at a concentration of 35.5 uM/kg at day 4; format: functional
Outline: (§2)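 Female CD1 mice (18-20 g) were infected with P. berghei NK 173 at (1-5) × 10^6 parasitized red cells, following the Peters test. Groups held 5-10 mice. Drug was given intraperitoneally at 35.5 µmol·kg⁻¹. Survival was followed to 20 days postinfection.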

Mus musculus [4] = assay: In vivo antimalarial activity against Plasmodium berghei NK173 in mice (Mus musculus) by intraperitoneal route at a concentration of 35.5 uM/kg at day 11; format: functional; outline: as §2
Mus musculus [5] = assay: In vivo effective dose was evaluated against Plasmodium berghei N by sub cutaneous administration in mice (Mus musculus); format: functional; outline: as §1
Plasmodium falciparum [6] = assay: In vitro inhibitory concentration against chloroquine-resistant Plasmodium falciparum W2; format: functional, organism-based
Outline: (§3)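 [3H]hypoxanthine uptake assay on chloroquine-resistant P. falciparum FcB1 (Colombia) and W2 (Indochina) in continuous human erythrocyte culture. Ring-stage synchronized parasites at 0.5% parasitemia and 1% final hematocrit received serially diluted drug, with methanol or DMSO at no more than 0.1% final. Plates ran 42 h at 37 °C in a candle jar, then freeze-thaw, harvest and scintillation counting. IC50 came from nonlinear regression of log dose-response, from at least three experiments.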

Mus musculus [7] = assay: Compound was evaluated for percentage reduction of parasitaemia at day 4 at a concentration of 10 mg/kg by peroral administration; format: functional; conditions: route oral; outline: as §1
[8] = Volume of distribution following 10 mg/kg intravenous or 50 mg/kg oral dosing in rats was determined; format: ADME, organism-based; conditions: rat, in vivo; read-out: Activity
Outline: (§4)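 Male Sprague-Dawley rats (280-320 g) were cannulated the day before, then fasted with free access to water, n = 2 per route. The iv dose was nominally 10 mg/kg, about 3 mg/mL in 10% ethanol/15 mM citrate-buffered 0.1 M Captisol, pH 3, infused over 5 min. The oral dose was nominally 50 mg/kg, given by gavage as a suspension in 0.5% HPMC, 0.5% benzyl alcohol and 0.4% Tween 80 in 0.9% NaCl. Carotid blood was sampled over 8 h, and plasma was quantified by HPLC/MS.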

Plasmodium falciparum [9] = assay: In vitro inhibitory concentration against chloroquine-resistant Plasmodium falciparum FcB1; format: functional, organism-based; outline: as §3
[10] = Plasma clearance following 10 mg/kg intravenous or 50 mg/kg oral dosing in rats; format: ADME, organism-based; conditions: rat, read-out: Activity; outline: as §4
[11] = Solubility in iv formulation was determined after incubation at 25 degree C
[12] = Solubility in oral formulation was determined after incubation at 25 degree C; format: physicochemical
[13] = Oral bioavailability in rat (dose 10 mg/kg i.v. and 50 mg/kg p.o.); format: ADME, organism-based; conditions: in vivo; outline: as §4
[14] = Solubility in PBS AT pH 7.4 was determined after incubation at 25 degree C; format: physicochemical
Mus musculus [15] = assay: In vivo effective dose was evaluated against Plasmodium berghei N by peroral administration in mice (Mus musculus); format: functional; conditions: po; outline: as §1
Mus musculus [16] = assay: In vivo effective dose evaluated against Plasmodium berghei N by peroral administration in mice (Mus musculus); format: functional; conditions: po; outline: as §1
Mus musculus [17] = assay: In vivo antimalarial activity against Plasmodium berghei NK 173 in mice (Mus musculus) by intraperitoneal route at a concentration of 35.5 uM/kg at day 5; format: functional; outline: as §2
Mus musculus [18] = assay: In vivo antimalarial activity against Plasmodium berghei NK 173 in mice (Mus musculus) by intraperitoneal route at a concentration of 35.5 uM/kg at day 10; format: functional; outline: as §2
Mus musculus [19] = assay: In vivo effective dose was evaluated against Plasmodium berghei N by subcutaneous administration in mice (Mus musculus); format: functional; conditions: sc; outline: as §1
Mus musculus [20] = assay: In vivo antimalarial activity against Plasmodium berghei NK 173 in mice (Mus musculus) by intraperitoneal route at a concentration of 35.5 uM/kg at day 12; format: functional; outline: as §2
[21] = Log D value between octanol and PBS at pH7.4; format: physicochemical; conditions: pH 7.4
[22] = pKa value was determined; format: physicochemical
[23] = Partition coefficient between octanol and water (logP); format: physicochemical

Compound CCOCC1=C(C(F)(F)F)O[C@@H]2OC3(C)CC[C@H]4[C@H](C)CC[C@@H]1[C@@]24OO3 (single isomer, unassigned) has a Reduction (Mus musculus [1]) of 100%, an ED90 (Mus musculus [2]) of under 10 mg/kg and a Parasitemia (Mus musculus [3]) of 0.4%. For the same compound, the Parasitemia (Mus musculus [4]) was 30%, the ED50 (Mus musculus [5]) was under 10 mg/kg and the IC50 (Plasmodium falciparum [6]) was 25 nM. The Reduction (Mus musculus [7]) was 15.6%.

CO[C@H]1O[C@@H]2O[C@@]3(C)CC[C@H]4[C@H](C)CC[C@@H]([C@H]1C)[C@@]24OO3 [ARTEMETHER] gave a Vd [8] of 8.4 L/kg, an IC50 (Plasmodium falciparum [9]) of 3.5 nM and a clearance [10] of 114 mL/min/kg. It also gave a solubility [11] of 4700 µg/mL (≈ 15800 µM), a solubility [12] of 256 µg/mL (≈ 858 µM) and a Parasitemia (Mus musculus [3]) of 0%. The Parasitemia (Mus musculus [4]) was 32%, the bioavailability [13] was 1.4% and the solubility [14] was 63.4 µg/mL (≈ 212 µM).

In the case of C[C@@H]1CC[C@H]2C(CNS(C)(=O)=O)=C(C(F)(F)F)O[C@@H]3OC4(C)CC[C@@H]1[C@]32OO4 (single isomer, unassigned), the IC50 (Plasmodium falciparum [9]) is reported as 20 nM.

For Cc1ccc(S(=O)(=O)NCC2=C(C(F)(F)F)O[C@@H]3OC4(C)CC[C@H]5[C@H](C)CC[C@@H]2[C@@]35OO4)cc1 (single isomer, unassigned), the IC50 (Plasmodium falciparum [9]) was 19.1 nM.

With CNCC1=C(C(F)(F)F)O[C@@H]2OC3(C)CC[C@H]4[C@H](C)CC[C@@H]1[C@@]24OO3 (single isomer, unassigned) the IC50 (Plasmodium falciparum [9]) was 9.2 nM.

C[C@H]1[C@H](OC(=O)CCC(=O)O)O[C@@H]2O[C@@]3(C)CC[C@H]4[C@H](C)CC[C@@H]1[C@@]24OO3 [ARTESUNATE] showed an ED90 (Mus musculus [15]) of 15.3 mg/kg, a Reduction (Mus musculus [1]) of 90% and an ED90 (Mus musculus [2]) of 10.5 mg/kg. The ED50 (Mus musculus [5]) was 2.8 mg/kg and the ED50 (Mus musculus [16]) was 5.4 mg/kg.

COCCOCC1=C(C(F)(F)F)O[C@@H]2OC3(C)CC[C@H]4[C@H](C)CC[C@@H]1[C@@]24OO3 (single isomer, unassigned) gave an IC50 (Plasmodium falciparum [9]) of 2.7 nM and a Parasitemia (Mus musculus [3]) of 6%.

With C[C@@H]1CC[C@H]2C(COCc3ccccc3)=C(C(F)(F)F)O[C@@H]3OC4(C)CC[C@@H]1[C@]32OO4 (single isomer, unassigned) the IC50 (Plasmodium falciparum [6]) was 20 nM.

C[C@@H]1CC[C@H]2C(CC(C(=O)O)C(=O)O)=C(C(F)(F)F)O[C@@H]3O[C@]4(C)CC[C@@H]1[C@]32OO4 showed an IC50 (Plasmodium falciparum [6]) of over 1000 nM.

CC(=O)OCC1=C(C(F)(F)F)O[C@@H]2OC3(C)CC[C@H]4[C@H](C)CC[C@@H]1[C@@]24OO3 (single isomer, unassigned) showed an IC50 (Plasmodium falciparum [9]) of 1.7 nM.

With C[C@@H]1CC[C@H]2C(CN=[N+]=[N-])=C(C(F)(F)F)O[C@@H]3OC4(C)CC[C@@H]1[C@]32OO4 (single isomer, unassigned) the IC50 (Plasmodium falciparum [9]) was 10 nM.

Compound C=CCOCC1=C(C(F)(F)F)O[C@@H]2OC3(C)CC[C@H]4[C@H](C)CC[C@@H]1[C@@]24OO3 (single isomer, unassigned) has an IC50 (Plasmodium falciparum [9]) of 6 nM.

With C[C@@H]1CC[C@H]2C(COCCO)=C(C(F)(F)F)O[C@@H]3OC4(C)CC[C@@H]1[C@]32OO4 (single isomer, unassigned) the IC50 (Plasmodium falciparum [9]) was 2.4 nM and the Parasitemia (Mus musculus [3]) was 2%.

Compound C[C@@H]1CC[C@H]2C(CO)=C(C(F)(F)F)O[C@@H]3OC4(C)CCC1[C@]32OO4 (single isomer, unassigned) has an IC50 (Plasmodium falciparum [9]) of 7.5 nM and a Parasitemia (Mus musculus [3]) of 40%.

With CCNCC1=C(C(F)(F)F)O[C@@H]2O[C@]3(C)CCC4[C@H](C)CC[C@@H]1[C@]42OO3 (stereo partly drawn) the ED90 (Mus musculus [15]) was under 10 mg/kg, the Reduction (Mus musculus [1]) was 98.1% and the ED90 (Mus musculus [2]) was under 10 mg/kg. The Parasitemia (Mus musculus [4]) was 66%, the ED50 (Mus musculus [5]) was under 10 mg/kg and the Parasitemia (Mus musculus [17]) was 5%. It also gave an ED50 (Mus musculus [16]) of under 10 mg/kg, an IC50 (Plasmodium falciparum [6]) of 13.4 nM and a Reduction (Mus musculus [7]) of 96%.

With C[C@@H]1CC[C@H]2C(CN)=C(C(F)(F)F)O[C@@H]3OC4(C)CC[C@@H]1[C@]32OO4 (single isomer, unassigned) the IC50 (Plasmodium falciparum [9]) was 4.4 nM and the Parasitemia (Mus musculus [3]) was 0.7%.

For C[C@@H]1CC[C@H]2C(CNCCN)=C(C(F)(F)F)O[C@@H]3O[C@]4(C)CCC1[C@]32OO4 (stereo partly drawn), the IC50 (Plasmodium falciparum [9]) was 1.2 nM, the Parasitemia (Mus musculus [18]) was 25% and the Parasitemia (Mus musculus [3]) was 0%.

COC(=O)C(C(=O)OC)C1=C(C(F)(F)F)O[C@@H]2OC3(C)CCC4[C@H](C)CC[C@@H]1[C@]42OO3 (single isomer, unassigned) showed an IC50 (Plasmodium falciparum [6]) of over 1000 nM.

Compound C[C@@H]1CC[C@H]2C(CN3CCOCC3)=C(C(F)(F)F)O[C@@H]3OC4(C)CCC1[C@]32OO4 (single isomer, unassigned) has an IC50 (Plasmodium falciparum [9]) of 3.1 nM, an ED90 (Mus musculus [15]) of under 10 mg/kg and a Reduction (Mus musculus [1]) of 98.1%. The ED90 (Mus musculus [2]) was under 10 mg/kg, the Parasitemia (Mus musculus [3]) was 18% and the ED50 (Mus musculus [19]) was under 10 mg/kg. It also gave a Parasitemia (Mus musculus [20]) of 45%, an ED50 (Mus musculus [16]) of under 10 mg/kg and a Reduction (Mus musculus [7]) of 93.3%.

In the case of C[C@@H]1CC[C@H]2C(CN3CCN(CCO)CC3)=C(C(F)(F)F)O[C@@H]3OC4(C)CC[C@@H]1[C@]32OO4 (single isomer, unassigned), the logD [21] is reported as 3.46, the Vd [8] is reported as 11.8 L/kg and the ED90 (Mus musculus [15]) is reported as under 10 mg/kg. The Reduction (Mus musculus [1]) was 100%, the clearance [10] was 149 mL/min/kg and the solubility [11] was over 3000 µg/mL. For the same compound, the pKa [22] was 6.59, the ED90 (Mus musculus [2]) was under 10 mg/kg and the solubility [12] was 676 µg/mL (≈ 1460 µM). It also gave a Parasitemia (Mus musculus [4]) of 37%, a bioavailability [13] of 34.6% and an ED50 (Mus musculus [5]) of under 10 mg/kg. For the same compound, the solubility [14] was 234 µg/mL (≈ 507 µM), the Parasitemia (Mus musculus [17]) was 0.5% and the ED50 (Mus musculus [16]) was under 10 mg/kg. For the same compound, the IC50 (Plasmodium falciparum [6]) was 15.2 nM, the Reduction (Mus musculus [7]) was 100% and the logP [23] was 3.52.

In the case of CC1=C(C(F)(F)F)O[C@@H]2OC3(C)CC[C@H]4[C@H](C)CC[C@@H]1[C@@]24OO3 (single isomer, unassigned), the IC50 (Plasmodium falciparum [9]) is reported as 6 nM, the Parasitemia (Mus musculus [3]) is reported as 0% and the Parasitemia (Mus musculus [4]) is reported as 34%.

For CC1=CO[C@@H]2OC3(C)CC[C@H]4[C@H](C)CC[C@@H]1[C@@]24OO3 (single isomer, unassigned) [ANHYDRODIHYDROARTEMISININ], the IC50 (Plasmodium falciparum [9]) was 20 nM and the Parasitemia (Mus musculus [3]) was 18%.

Compound C[C@@H]1CC[C@H]2C(COCC(O)CO)=C(C(F)(F)F)O[C@@H]3OC4(C)CCC1[C@]32OO4 (single isomer, unassigned) has an IC50 (Plasmodium falciparum [9]) of 3.7 nM.
